# Measurements taken from publication PMC5858514 (Theranostics, 2018).
# Legend:
# [1] = test system: MDA-MB-231 tumor; assay: In vivo antitumor activity; design: species or system mice; conditions: three i.v. injections every other day, 6 mg/kg PTX equivalent
# In short: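 Female BALB/c nude mice were fed a folate-deficient diet for 6 days, then given MDA-MB-231 cells at the right axillary fossa. Treatment began at tumor volumes of 80–150 mm3, n = 5 per group, with a PBS (pH 7.4) control. Dosing was 6 mg/kg PTX equivalent by tail vein, three injections every other day. Tumor volume was measured every other day. Excised tumors were assayed for CD46 protein.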
# [2] = Toxicity in the therapy study: body weight and histopathology; format: in vivo, mice
# In short: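 Female nude mice bearing MDA-MB-231 tumors, n = 5 per group with a PBS (pH 7.4) control. They received 6 mg/kg PTX equivalent i.v. by tail vein, three doses every other day. Body weight was recorded every other day. Liver and kidneys were excised for pathology.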
# [3] = test system: OVCAR3 cells; assay: Apoptosis study, Annexin V-FITC/PI flow cytometry; format: cell-based, human; conditions: OVCAR3, 24 h
# In short: (§1)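 Annexin V-FITC/PI apoptosis assay. Media: MDA-MB-231 in L-15, OVCAR3 in DMEM, U87MG in MEM; all with 10% FBS, 37 °C, 5% CO2. Cells in 6-well plates got 200 μL of 1 mg/mL test compound for 24 h, then two PBS (pH 7.4) washes. Binding buffer, propidium iodide and Annexin V-FITC were added before flow cytometry. Q2 was early apoptotic and Q4 late apoptotic; Q2+Q4 was taken as […].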
# [4] = test system: MDA-MB-231, OVCAR3, and U87MG cell lines; assay: Cell viability MTT assay, three tumor cell lines stated together; format: cell-based, human; conditions: maximum / at the highest dose
# In short: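 MTT viability assay. Cells at 5 × 10^3 per well, kept at 37 °C, 5% CO2 with 10% FBS: MDA-MB-231 in L-15, OVCAR3 and 293T in DMEM, U87MG in MEM. Test compound from 3 pM to 1.6 nM for 24 h, six replicates. MTT (5 mg/mL stock) added for 4 h, medium replaced with DMSO, absorbance read at 490 nm.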
# [5] = test system: U87MG cells; assay: Apoptosis study, Annexin V-FITC/PI flow cytometry; format: cell-based, human; conditions: 24 h
# In short: as §1
# [6] = test system: MDA-MB-231 cells; assay: Apoptosis study, Annexin V-FITC/PI flow cytometry; format: cell-based, human; conditions: MDA-MB-231, 24 h
# In short: as §1
smiles,measurement,setting,value
"CC(=O)O[C@H]1C(=O)[C@@]2(C)[C@H]([C@H](OC(=O)c3ccccc3)[C@]3(O)C[C@H](OC(=O)[C@H](O)[C@@H](NC(=O)c4ccccc4)c4ccccc4)C(C)=C1C3(C)C)[C@]1(OC(C)=O)CO[C@@H]1C[C@@H]2O [PTX, paclitaxel]",tumor volume inhibition,[1],41.04%
same,histopathological examination (H&E) of liver and kidneys / major organs,"[2]; after treatment, compared with control group",no distinct pathologic changes
same,body weight loss,"[2]; day 21 post initial treatment, 6 mg/kg i.v. x3",0.65 ± 0.02 g
same,change in body weight,"[2]; over the study period, 6 mg/kg PTX equivalent i.v. x3",significant decrease
same,cells undergoing early apoptosis (Q2),[3],21.8%
same,late apoptotic cells (Q4),[3],2.5%
same,cell inhibition ratio,[4],63%
same,cells undergoing early apoptosis (Q2),[5],29.8%
same,late apoptotic cells (Q4),[5],3.1%
same,cells undergoing early apoptosis (Q2),[6],33.8%
same,late apoptotic cells (Q4),[6],1.3%
